In article PMC8775362 (Molecular pharmaceutics, 2021):
Like-named read-outs stand apart in the source and are kept apart here. Non-standard residues stand in square brackets, D forms with d. Residues, ends and D or L forms follow the SMILES beside them. *: point of attachment. 5FAM = O=C1OC2(c3ccc(O)cc3Oc3cc(O)ccc32)c2ccc(C(=O)*)cc21; Trp(6-Cl) = N[C@@H](Cc1c[nH]c2cc(Cl)ccc12)C(=O)O; pY = N[C@@H](Cc1ccc(OP(=O)(O)O)cc1)C(=O)O; Ac3c = NC1(C(=O)O)CC1; Aib = CC(C)(N)C(=O)O; βAla = NCCC(=O)O

Legend:
MDM2 = conditions: cited from earlier work
[1] = system: SJSA-1 human osteosarcoma cells; assay: Cell uptake and specificity of [^18F]6 in SJSA-1 cells; format: cell-based
Summary of the method: (§1)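 Cells (HepG2 in MEM, SJSA-1 in RPMI 1640, both with 10% FBS) were seeded at 2×10^5/well and held overnight at 37°C. Medium was swapped for serum-free medium holding 18.5 kBq tracer; incubation was at 37°C for 0.5, 1 or 2 h. Blocking used unlabeled parent inhibitor, either 5–50 µM for 1 h or 25 µM for the time course.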

[2] = system: HepG2 human hepatocellular carcinoma cells; assay: Cell uptake and specificity of [^18F]6 in HepG2 cells; format: cell-based
Summary of the method: as §1

P-glycoprotein = conditions: neuroblastoma cells; cited from earlier work
[3] = cited from earlier work

SMILES: CSCC[C@H](NC(=O)[C@H](Cc1ccccc1)NC(=O)CCNC(=O)CCNC(=O)c1ccc2c(c1)C(=O)OC21c2ccc(O)cc2Oc2cc(O)ccc21)C(=O)NC(C)(C)C(=O)N[C@@H](Cc1ccc(OP(=O)(O)O)cc1)C(=O)N[C@@H](Cc1c[nH]c2cc(Cl)ccc12)C(=O)N[C@@H](CCC(=O)O)C(=O)NC1(C(=O)N[C@@H](CC(C)C)C(=O)N[C@@H](CC(N)=O)C(N)=O)CC1 [5-FAM-PMDM6] ({5FAM-βAla-βAla}-FM[Aib][pY][Trp(6-Cl)]E[Ac3c]LN-NH2; N-terminus and C-terminus assumed)
- Kd (MDM2; read-out: binding affinity (Kd) towards MDM2, literature, same assay): 1 ± 0.1 nM

SMILES: COc1cc(C(=O)O)ccc1NC(=O)[C@@H]1N[C@@H](CC(C)(C)C)[C@](C#N)(c2ccc(Cl)cc2F)[C@H]1c1cccc(Cl)c1F [RG7388, Idasanutlin]
- inhibition at 50 µM ([1]; Homo sapiens, SJSA-1, 1 h, read-out: inhibition of [^18F]6 uptake): > 80%
- effect of blocking on [^18F]6 uptake ([1]; SJSA-1, 25 μM RG7388, all time points 30-120 min): significantly decreased
- effect of blocking on [^18F]6 uptake ([2]; HepG2, 25 μM RG7388, all time points 30-120 min): significantly decreased
- inhibition at 50 µM ([2]; Homo sapiens, HepG2, 1 h, read-out: inhibition of [^18F]6 uptake): > 80%
- substrate of P-glycoprotein (P-glycoprotein): not a good substrate
- stability in humans in vivo [3]: fully stable

SMILES: COc1ccc2[nH]c3c(-c4cccc5ccccc45)nccc3c2c1 [SP-141]
- Kd (MDM2; read-out: binding affinity Kd): 43 nM
